In ChEMBL document CHEMBL5136966, “Synthesis and biological evaluation of N 6 derivatives of 8-azapurine as novel antiplatelet agents” (RSC Med Chem, 2021):

Key:
[1] = Antiplatelet activity against ADP-induced human platelet in platelet rich plasma assessed as inhibition of platelet aggregation at 10 uM preincubated for 2 mins followed by ADP stimulation and measured for 5 mins by aggregometry relative to control; type: functional; conditions: 7 min
Outline: (§1)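 Human whole blood anticoagulated with 3.8% sodium citrate (1:9 v/v); PRP by centrifugation at 300 rpm for 20 min at room temperature, PPP at 900 rpm for 10 min. Compound in DMSO (final under 0.5%) added to PRP, 2 min at 37 °C, then ADP 10 μM. Aggregometer stirred at 900 rpm, 37 °C, calibrated with PRP and PPP, read 5 min (Born). Inhibition from maximal trace height versus DMSO vehicle.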

[2] = Antiplatelet activity against ADP-induced human platelet in platelet rich plasma assessed as inhibition of platelet aggregation at 3 uM preincubated for 2 mins followed by ADP stimulation and measured for 5 mins by aggregometry relative to control; type: functional; conditions: 7 min; outline: as §1
[3] = Antiplatelet activity against ADP-induced human platelet in platelet rich plasma assessed as inhibition of platelet aggregation preincubated for 2 mins followed by ADP stimulation and measured for 5 mins by aggregometry; type: functional, cell-based; outline: as §1
Platelet = assay: Potency index, ratio of ticagrelor IC50 to test compound IC50 for antiplatelet activity against ADP-induced human platelet in platelet rich plasma assessed as inhibition of platelet aggregation; type: functional
Mus musculus [4] = assay: Antiplatelet activity against ADP-induced platelet aggregation in mouse assessed as inhibition of platelet aggregation at 2.5 mg/kg, iv measured after 1 hr by turbidimetric method relative to control; type: functional
Outline: (§2)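 Male mice of about 20 g received compound iv (2.5 mg/kg) or orally (5 mg/kg). After 1 h, blood was drawn from the abdominal aorta into 3.8% citrate. PRP was obtained at 1000 rpm for 7 min, adjusted with PPP to about 2 × 10^6 platelets/mL and incubated 10 min at 37 °C. ADP final 5 μM; turbidimetric aggregation read, PRP as zero and PPP as 100%.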

Mus musculus [5] = assay: Antiplatelet activity against ADP-induced platelet aggregation in mouse assessed as inhibition of platelet aggregation at 5 mg/kg, po measured after 1 hr by turbidimetric method relative to control; type: functional; outline: as §2
[6] = Toxicity in mouse assessed as bleeding time at 5 mg/kg, po administered via gavage measured after 1 hr by bleeding tail test (reference value: 5.2 mins); type: organism-based; conditions: in vivo
[7] = Toxicity in mouse assessed as blood loss at 5 mg/kg, po administered via gavage measured after 1 hr by bleeding tail test (reference value: 34.92 uL); type: organism-based; conditions: in vivo
[8] = Toxicity in mouse assessed as death at 1500 mg/kg, po administered via gavage measured for 14 days; type: organism-based; conditions: in vivo, 336 h, time 14 day
Outline: (§3)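 Single-dose oral gavage study run under GLP. Forty mice (20 male, 20 female) were randomly split into a treated group and a vehicle group of 20 each (10 male, 10 female). The vehicle group got aqueous sodium carboxymethyl cellulose.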

[9] = Toxicity in mouse assessed as change in body weight at 1500 mg/kg, po administered via gavage measured for 14 days; type: organism-based; conditions: in vivo, 336 h, time 14 day; outline: as §3
[10] = Stability of compound in PBS buffer incubated for 1 week at 37 degC; type: physicochemical; conditions: time 1 weeks, read-out: Stability
[11] = Stability of compound in fasted-state simulated gastric fluid incubated for 1 day; type: ADME; conditions: read-out: Stability
[12] = Stability of compound in fasted-state simulated intestinal fluid incubated for 1 day; type: ADME; conditions: read-out: Stability
[13] = Stability in mouse liver microsomes measured after 1 hr; type: ADME, Microsome; conditions: read-out: Stability
[14] = Stability in mouse liver microsomes measured after 2 hrs; type: ADME, Microsome; conditions: read-out: Stability
P2Y purinoceptor 12 = P2Y purinoceptor 12 (Homo sapiens, UniProt Q9H244); assay: Inhibition of P2Y12 receptor in human platelet assessed as reduction in ADP-induced VASP phosphorylation by flow cytometry; type: functional, cell-based
P2Y purinoceptor 12, sequence (Q9H244 whole entry): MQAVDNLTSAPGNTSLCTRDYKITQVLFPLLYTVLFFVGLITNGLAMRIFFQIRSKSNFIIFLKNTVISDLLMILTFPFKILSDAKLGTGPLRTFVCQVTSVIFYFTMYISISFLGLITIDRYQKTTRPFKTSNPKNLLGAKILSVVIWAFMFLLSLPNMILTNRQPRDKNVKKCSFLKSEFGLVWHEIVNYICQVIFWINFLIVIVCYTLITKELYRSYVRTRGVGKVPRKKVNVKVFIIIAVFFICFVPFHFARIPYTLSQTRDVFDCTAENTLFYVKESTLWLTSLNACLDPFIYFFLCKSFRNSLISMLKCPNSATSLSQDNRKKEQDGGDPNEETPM

## CCCSc1nc(N/N=C/c2ccccc2)c2nnn([C@@H]3C[C@H](O)[C@@H](O)[C@H]3O)c2n1
[1]
  inhibition at 10 µM: 100%
[2]
  inhibition at 3 µM: 81.6%
[3]
  IC50: 450 nM
Platelet
  Ratio IC50: 2

## CCCSc1nc(N/N=C/c2ccc(F)c(F)c2)c2nnn([C@@H]3C[C@H](O)[C@@H](O)[C@H]3O)c2n1
[1]
  inhibition at 10 µM: 96.5%
[2]
  inhibition at 3 µM: 62.7%

## CCCSc1nc(N/N=C/c2ccccc2O)c2nnn([C@@H]3C[C@H](O)[C@@H](O)[C@H]3O)c2n1
[1]
  inhibition at 10 µM: 92.1%
[2]
  inhibition at 3 µM: 83.6%
[3]
  IC50: 670 nM

## CCCSc1nc(N/N=C/c2cccc(O)c2)c2nnn([C@@H]3C[C@H](O)[C@@H](O)[C@H]3O)c2n1
[1]
  inhibition at 10 µM: 100%
[2]
  inhibition at 3 µM: 93.4%
[3]
  IC50: 200 nM
Platelet
  Ratio IC50: 4
Mus musculus [4]
  inhibition in vivo at 2.5 mg/kg: 62.2%
Mus musculus [5]
  inhibition in vivo at 5 mg/kg: 73.3%
[6]
  Time: 10.4 min
[7]
  Activity: 44.5 µL
[8]
  Activity: Non-Toxic
[9]
  Activity: Non-Toxic
[10]
  remaining at 168 h: 98.3%
[11]
  remaining at 24 h: 96.7%
[12]
  remaining at 24 h: 97.4%
[13]
  remaining at 1 h: 81.2%
[14]
  remaining at 2 h: 73.7%
P2Y purinoceptor 12
  IC50: 46 nM

## CCCSc1nc(N/N=C/c2ccc(O)cc2)c2nnn([C@@H]3C[C@H](O)[C@@H](O)[C@H]3O)c2n1
[1]
  inhibition at 10 µM: 100%
[2]
  inhibition at 3 µM: 86.3%
[3]
  IC50: 780 nM

## CCCSc1nc(N/N=C/c2ccc(O)cc2O)c2nnn([C@@H]3C[C@H](O)[C@@H](O)[C@H]3O)c2n1
[1]
  inhibition at 10 µM: 98.3%
[2]
  inhibition at 3 µM: 63.4%

## CCCSc1nc(N/N=C/c2ccccc2OC)c2nnn([C@@H]3C[C@H](O)[C@@H](O)[C@H]3O)c2n1
[1]
  inhibition at 10 µM: 48.7%
[2]
  inhibition at 3 µM: 11.7%

## CCCSc1nc(N/N=C/c2ccc(OC)cc2)c2nnn([C@@H]3C[C@H](O)[C@@H](O)[C@H]3O)c2n1
[1]
  inhibition at 10 µM: 81.5%
[2]
  inhibition at 3 µM: 71.4%
[3]
  IC50: 1300 nM

## CCCSc1nc(N/N=C/c2ccc(OC)c(OC)c2)c2nnn([C@@H]3C[C@H](O)[C@@H](O)[C@H]3O)c2n1
[1]
  inhibition at 10 µM: 78.3%
[2]
  inhibition at 3 µM: 33.4%

## CCCSc1nc(N/N=C/c2ccccc2Cl)c2nnn([C@@H]3C[C@H](O)[C@@H](O)[C@H]3O)c2n1
[1]
  inhibition at 10 µM: 83.2%
[2]
  inhibition at 3 µM: 51.6%

## CCCSc1nc(N/N=C/c2ccc(Cl)cc2)c2nnn([C@@H]3C[C@H](O)[C@@H](O)[C@H]3O)c2n1
[1]
  inhibition at 10 µM: 53.7%
[2]
  inhibition at 3 µM: 7%

## CCCSc1nc(N/N=C/c2ccc(Cl)cc2Cl)c2nnn([C@@H]3C[C@H](O)[C@@H](O)[C@H]3O)c2n1
[1]
  inhibition at 10 µM: 50.1%

## CCCSc1nc(N/N=C/c2cccc([N+](=O)[O-])c2)c2nnn([C@@H]3C[C@H](O)[C@@H](O)[C@H]3O)c2n1
[1]
  inhibition at 10 µM: 88.6%
[2]
  inhibition at 3 µM: 76.3%
[3]
  IC50: 660 nM

## CCCSc1nc(N/N=C/c2ccc([N+](=O)[O-])cc2)c2nnn([C@@H]3C[C@H](O)[C@@H](O)[C@H]3O)c2n1
[1]
  inhibition at 10 µM: 62.7%
[2]
  inhibition at 3 µM: 5%

## CCCSc1nc(N/N=C/c2ccccn2)c2nnn([C@@H]3C[C@H](O)[C@@H](O)[C@H]3O)c2n1
[1]
  inhibition at 10 µM: 71.7%
[2]
  inhibition at 3 µM: 36.4%

## CCCSc1nc(N/N=C/c2cccs2)c2nnn([C@@H]3C[C@H](O)[C@@H](O)[C@H]3O)c2n1
[1]
  inhibition at 10 µM: 95.4%
[2]
  inhibition at 3 µM: 80.5%
[3]
  IC50: 400 nM

## CCCSc1nc(NC2CC2)c2nnn([C@@H]3C[C@H](OCCO)[C@@H](O)[C@H]3O)c2n1
[1]
  inhibition at 10 µM: 14.8%

## CCCNc1nc(SCCC)nc2c1nnn2[C@@H]1C[C@H](OCCO)[C@@H](O)[C@H]1O
[1]
  inhibition at 10 µM: 13.6%

## CCCSc1nc(NC2CC2)c2nnn([C@@H]3C[C@H](O)[C@@H](O)[C@H]3O)c2n1
[1]
  inhibition at 10 µM: 86.3%
[3]
  IC50: 820 nM

## CCCSc1nc(N/N=C/c2ccc(Cl)cc2)c2nnn([C@@H]3C[C@H](OCCO)[C@@H](O)[C@H]3O)c2n1
[1]
  inhibition at 10 µM: 69.1%
[2]
  inhibition at 3 µM: 9.1%

## CCCSc1nc(NCCc2cccc(F)c2)c2nnn([C@@H]3C[C@H](O)[C@@H](O)[C@H]3O)c2n1
[1]
  inhibition at 10 µM: 68.3%

## CCCSc1nc(NC2CCCCC2)c2nnn([C@@H]3C[C@H](OCCO)[C@@H](O)[C@H]3O)c2n1
[1]
  inhibition at 10 µM: 5.3%

## CCCSc1nc(NCC)c2nnn([C@@H]3C[C@H](OCCO)[C@@H](O)[C@H]3O)c2n1
[1]
  inhibition at 10 µM: 21.4%
[3]
  IC50: 4890 nM

## CCCSc1nc(NCCc2ccc(O)cc2)c2nnn([C@@H]3C[C@H](O)[C@@H](O)[C@H]3O)c2n1
[1]
  inhibition at 10 µM: 76.8%

## CCCSc1nc(NC2CCCC2)c2nnn([C@@H]3C[C@H](OCCO)[C@@H](O)[C@H]3O)c2n1
[1]
  inhibition at 10 µM: 8.1%

## CCCNc1nc(SCCC)nc2c1nnn2[C@@H]1C[C@H](O)[C@@H](O)[C@H]1O
[1]
  inhibition at 10 µM: 68.6%

## CCCSc1nc(NCC(C)C)c2nnn([C@@H]3C[C@H](OCCO)[C@@H](O)[C@H]3O)c2n1
[1]
  inhibition at 10 µM: 7.8%

## CCCCNc1nc(SCCC)nc2c1nnn2[C@@H]1C[C@H](OCCO)[C@@H](O)[C@H]1O
[1]
  inhibition at 10 µM: 40.8%
[3]
  IC50: 3160 nM

## CCCSc1nc(NCCCO)c2nnn([C@@H]3C[C@H](OCCO)[C@@H](O)[C@H]3O)c2n1
[1]
  inhibition at 10 µM: 13.9%

## CCCSc1nc(N/N=C/c2cccc([N+](=O)[O-])c2)c2nnn([C@@H]3C[C@H](OCCO)[C@@H](O)[C@H]3O)c2n1
[1]
  inhibition at 10 µM: 95.5%
[2]
  inhibition at 3 µM: 77.3%

## CCCSc1nc(NCCO)c2nnn([C@@H]3C[C@H](OCCO)[C@@H](O)[C@H]3O)c2n1
[1]
  inhibition at 10 µM: 15.2%

## CCCSc1nc(N/N=C/c2ccc([N+](=O)[O-])cc2)c2nnn([C@@H]3C[C@H](OCCO)[C@@H](O)[C@H]3O)c2n1
[1]
  inhibition at 10 µM: 90.9%
[2]
  inhibition at 3 µM: 70.9%

## CCCSc1nc(N/N=C/c2cccc(O)c2)c2nnn([C@@H]3C[C@H](OCCO)[C@@H](O)[C@H]3O)c2n1
[1]
  inhibition at 10 µM: 100%
[2]
  inhibition at 3 µM: 85.4%
[3]
  IC50: 580 nM

## CCCSc1nc(N/N=C/c2ccc(F)c(F)c2)c2nnn([C@@H]3C[C@H](OCCO)[C@@H](O)[C@H]3O)c2n1
[1]
  inhibition at 10 µM: 85.4%
[2]
  inhibition at 3 µM: 46.3%

## CCCSc1nc(NCCO)c2nnn([C@@H]3C[C@H](O)[C@@H](O)[C@H]3O)c2n1
[1]
  inhibition at 10 µM: 69.4%

## CCCSc1nc(NCCc2ccccc2)c2nnn([C@@H]3C[C@H](O)[C@@H](O)[C@H]3O)c2n1
[1]
  inhibition at 10 µM: 33.4%

## CCCSc1nc(NCCCc2ccccc2)c2nnn([C@@H]3C[C@H](O)[C@@H](O)[C@H]3O)c2n1
[1]
  inhibition at 10 µM: 29.3%

## CCCSc1nc(NCCCO)c2nnn([C@@H]3C[C@H](O)[C@@H](O)[C@H]3O)c2n1
[1]
  inhibition at 10 µM: 70.3%
[3]
  IC50: 1780 nM

## CCCCNc1nc(SCCC)nc2c1nnn2[C@@H]1C[C@H](O)[C@@H](O)[C@H]1O
[1]
  inhibition at 10 µM: 85.4%

## CCCSc1nc(N[C@@H]2C[C@H]2c2ccc(F)c(F)c2)c2nnn([C@@H]3C[C@H](OCCO)[C@@H](O)[C@H]3O)c2n1 [TICAGRELOR]
[1]
  inhibition at 10 µM: 92.7%
[2]
  inhibition at 3 µM: 78.6%
[3]
  IC50: 740 nM
Mus musculus [4]
  inhibition in vivo at 2.5 mg/kg: 52.2%
Mus musculus [5]
  inhibition in vivo at 5 mg/kg: 69.4%
[6]
  Time: > 20 min
[7]
  Activity: 73.25 µL
P2Y purinoceptor 12
  IC50: 39 nM
